Assay results taken from PMC8682075 (Biochimie, 2020).
“Also recorded” adds a separate entry of the source.

What was measured:
[1] = molecular target: T1, MMUT (methylmalonyl-CoA mutase) (Homo sapiens, UniProt P22033); test: Cobamide equilibrium binding by quenching of intrinsic protein fluorescence; settings: for binding to MMUT (in words): micromolar cobamide concentrations
T1 sequence (P22033 33-750): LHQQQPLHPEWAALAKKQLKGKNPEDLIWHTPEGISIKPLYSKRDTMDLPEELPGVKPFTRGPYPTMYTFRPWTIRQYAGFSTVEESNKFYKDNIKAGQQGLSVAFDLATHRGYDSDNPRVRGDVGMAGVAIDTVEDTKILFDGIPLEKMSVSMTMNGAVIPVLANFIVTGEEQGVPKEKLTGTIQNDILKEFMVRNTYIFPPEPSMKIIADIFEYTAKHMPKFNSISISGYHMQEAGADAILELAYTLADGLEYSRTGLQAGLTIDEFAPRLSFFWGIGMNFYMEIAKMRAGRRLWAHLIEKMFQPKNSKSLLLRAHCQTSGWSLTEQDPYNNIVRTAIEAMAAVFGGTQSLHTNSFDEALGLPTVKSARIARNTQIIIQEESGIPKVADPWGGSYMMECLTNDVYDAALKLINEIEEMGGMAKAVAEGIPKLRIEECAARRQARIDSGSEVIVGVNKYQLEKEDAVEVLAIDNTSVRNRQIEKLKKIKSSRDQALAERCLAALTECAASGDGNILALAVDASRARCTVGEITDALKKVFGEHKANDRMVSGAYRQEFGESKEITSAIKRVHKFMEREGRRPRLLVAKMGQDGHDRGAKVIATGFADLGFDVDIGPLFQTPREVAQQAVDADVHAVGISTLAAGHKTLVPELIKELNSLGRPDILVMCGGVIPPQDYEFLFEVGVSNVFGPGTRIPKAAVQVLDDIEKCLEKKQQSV
How it was run: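 Fluorescence quenching used MMUT at 0.2 μM, from N-terminal His-tag (E. coli BL21(DE3)pLysS) and C-terminal His-tag preparations. Adenosylated cofactor was titrated at 0.19–2.5 μM or 0.23–2.5 μM, depending on cofactor class. Plate-reader excitation/emission was 282/340 nm. Kd came from a quadratic fit allowing for ligand depletion. Values were averaged over ≥5 technical replicates from ≥2 independent experiments.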

[2] = molecular target: T1, MMUT (methylmalonyl-CoA mutase); test: Binding kinetics by stopped-flow fluorescence spectroscopy; settings: MMUT 0.2 μM, cobamide 4.8 – 16.2 μM (to 24.3 μM for Ado[Phe]Cba)
How it was run: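 Stopped-flow fluorimetry used C-terminally His-tagged MMUT at 0.2 μM final after mixing. Adenosylated cofactor was added at 4.8, 7.2, 10.8 and 16.2 μM (24.3 μM for one cofactor). Excitation was 282 nm, with emission through a 320 nm long-pass filter. Traces, minus the buffer-addition control, were fitted to first-order exponential decay to give k_obs. k_on was the slope of k_obs versus concentration, from four technical replicates.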

[3] = molecular target: T1, MMUT (methylmalonyl-CoA mutase); test: Coupled thiokinase/DTNB spectrophotometric MMUT activity assay; assay type: biochemical; settings: for MMUT activity with the cobamide (in words): coupled spectrophotometric assay; for KM, app relative to AdoCbl: higher than AdoCbl
How it was run: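 In the coupled kinetic assay, succinyl-CoA was converted by thiokinase to CoA, which was detected spectrophotometrically with DTNB. C-terminally His-tagged MMUT was at 10 nM. Enzymatically made (R)-methylmalonyl-CoA was fixed at 4 mM. Adenosylated cofactor was varied per cofactor, from 0.031 μM at lowest to 12 μM at highest. K_M,app and k_cat come from ≥5 replicates over ≥2 independent experiments and two biological samples.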

[4] = molecular target: T2, MMUT WT (Homo sapiens, UniProt P22033); test: Activity screen; assay type: biochemical; settings: cobamide 1 μM, MMUT WT 0.01 μM, 30 minutes
T2 sequence (P22033 33-750): T1 sequence (P22033 33-750)
How it was run: (§1)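 At 30 °C, reaction was started with thiokinase, MgCl₂, ADP and methylmalonyl-CoA. Final levels were cofactor 1 μM and (R)-methylmalonyl-CoA 2 mM. Enzyme was WT 0.01 μM, G717V 1 μM, other variants 0.1 μM. After 30 min, an aliquot went into 2.5 mM DTNB; CoA was taken from A412 (ε 14,150 M⁻¹ cm⁻¹).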

[5] = tested on: MMUT variants G648D, V633G, G717V, P86L, Y100C, Y231N; test: Activity screen; assay type: biochemical, human; settings: cobamide 1 μM, variants 0.1 μM (G717V 1 μM), 30 minutes
How it was run: as §1

[6] = tested on: Human intrinsic factor (IF); settings: cited from earlier work

With `C/C1=C2/[N-][C@H]([C@H](CC(N)=O)[C@@]2(C)CCC(=O)NC[C@@H](C)OP(=O)([O-])O[C@H]2[C@@H](O)[C@@H](Oc3ccc(C)cc3)O[C@@H]2CO)[C@]2(C)N=C(/C(C)=C3N=C(/C=C4N=C1[C@@H](CCC(N)=O)C\4(C)C)[C@@H](CCC(N)=O)[C@]\3(C)CC(N)=O)[C@@H](CCC(N)=O)[C@]2(C)CC(N)=O.[CH2-][C@H]1O[C@@H](n2cnc3c(N)ncnc32)[C@H](O)[C@@H]1O.[Co+3]` [Ado[Cre]Cba] the “binding to MMUT (in words)” value [1] was “bound too strongly to measure a Kd value; also recorded: higher affinity for Ado[Cre]Cba than AdoCbl”, the “kon relative to AdoCbl (in words)” value [2] was “about six times higher” and the “KM, app (in words)” value [3] was “in the range of the benzimidazolyl cobamides”. For the same compound, the “MMUT activity with the cobamide (in words)” value (“MMUT activity” below) [3] was “active”, the “activity of WT MMUT with the cobamide (in words)” value (“activity of WT MMUT” for short) [4] was “active” and the “activity of MMUT variants with the cobamide (in words)” value (from here on “activity of MMUT variants”) [5] was “supported activity to a large extent in all of the variants”.

For `C/C1=C2/[N-][C@H]([C@H](CC(N)=O)[C@@]2(C)CCC(=O)NC[C@@H](C)OP(=O)([O-])O[C@H]2[C@@H](O)[C@@H](n3cnc4cccc(N)c43)O[C@@H]2CO)[C@]2(C)N=C(/C(C)=C3N=C(/C=C4N=C1[C@@H](CCC(N)=O)C\4(C)C)[C@@H](CCC(N)=O)[C@]\3(C)CC(N)=O)[C@@H](CCC(N)=O)[C@]2(C)CC(N)=O.[CH2-][C@H]1O[C@@H](n2cnc3c(N)ncnc32)[C@H](O)[C@@H]1O.[Co+3]` [K, 7-aminobenzimidazolylcobamide], the “activity of WT MMUT” value [4] was “active” and the “activity of MMUT variants” value [5] was “partially or entirely lost the ability to use”.

In the case of 3-deazaadeninylcobamide, the “activity of WT MMUT” value [4] is reported as “No activity”.

With `C/C1=C2/[N-][C@H]([C@H](CC(N)=O)[C@@]2(C)CCC(=O)NC[C@@H](C)OP(=O)([O-])O[C@H]2[C@@H](O)[C@@H](Oc3ccccc3)O[C@@H]2CO)[C@]2(C)N=C(/C(C)=C3N=C(/C=C4N=C1[C@@H](CCC(N)=O)C\4(C)C)[C@@H](CCC(N)=O)[C@]\3(C)CC(N)=O)[C@@H](CCC(N)=O)[C@]2(C)CC(N)=O.[CH2-][C@H]1O[C@@H](n2cnc3c(N)ncnc32)[C@H](O)[C@@H]1O.[Co+3]` [Ado[Phe]Cba, adenosylphenolylcobamide] the “MMUT activity” value [3] was “active”, the “KM, app relative to AdoCbl” value [3] was 100 fold and the “activity of WT MMUT” value [4] was “active”.

For “adenosyl-5-fluorobenzimidazolylcobamide [compound P]”, the “activity of WT MMUT” value [4] was “active” and the “activity of MMUT variants” value [5] was “some variants also had appreciable activity”.

In the case of `C/C1=C2/[N-][C@H]([C@H](CC(N)=O)[C@@]2(C)CCC(=O)NC[C@@H](C)OP(=O)([O-])O[C@H]2[C@@H](O)[C@@H](n3cnc4cccc(C)c43)O[C@@H]2CO)[C@]2(C)N=C(/C(C)=C3N=C(/C=C4N=C1[C@@H](CCC(N)=O)C\4(C)C)[C@@H](CCC(N)=O)[C@]\3(C)CC(N)=O)[C@@H](CCC(N)=O)[C@]2(C)CC(N)=O.[CH2-][C@H]1O[C@@H](n2cnc3c(N)ncnc32)[C@H](O)[C@@H]1O.[Co+3]` [J, 7-methylbenzimidazolylcobamide], the “activity of WT MMUT” value [4] is reported as “active” and the “activity of MMUT variants” value [5] is reported as “partially or entirely lost the ability to use”.

In the case of `C/C1=C2/[N-][C@H]([C@H](CC(N)=O)[C@@]2(C)CCC(=O)NC[C@@H](C)OP(=O)([O-])O[C@H]2[C@@H](O)[C@@H](n3cnc4ccccc43)O[C@@H]2CO)[C@]2(C)N=C(/C(C)=C3N=C(/C=C4N=C1[C@@H](CCC(N)=O)C\4(C)C)[C@@H](CCC(N)=O)[C@]\3(C)CC(N)=O)[C@@H](CCC(N)=O)[C@]2(C)CC(N)=O.[CH2-][C@H]1O[C@@H](n2cnc3c(N)ncnc32)[C@H](O)[C@@H]1O.[Co+3]` [Ado[Bza]Cba], the “difference in Kd relative to AdoCbl” value [1] is reported as ~ 25 fold, the “MMUT activity” value [3] is reported as “active” and the “KM, app relative to AdoCbl” value [3] is reported as 10 fold. For the same compound, the “activity of WT MMUT” value [4] was “active”.

In the case of “cyano-5-hydroxybenzimidazolylcobamide [CN[5-OHBza]Cba]”, the “IF affinity, lower than affinity for CNCbl” value [6] is listed as “no more than 2 fold”.

With purinylcobamide the “activity of WT MMUT” value [4] was “No activity”.

For adenosyladeninylcobamide [Ado[Ade]Cba], the “IF binding relative to AdoCbl” value [6] is given as “six orders of magnitude more weakly”.

For 6-methyladeninylcobamide, the “activity of WT MMUT” value [4] was “No activity”.

For `C/C1=C2/[N-][C@H]([C@H](CC(N)=O)[C@@]2(C)CCC(=O)NC[C@@H](C)O)[C@]2(C)N=C(/C(C)=C3N=C(/C=C4N=C1[C@@H](CCC(N)=O)C\4(C)C)[C@@H](CCC(N)=O)[C@]\3(C)CC(N)=O)[C@@H](CCC(N)=O)[C@]2(C)CC(N)=O.[Co+3]` [cobinamide], the “IF affinity (in words)” value [6] is listed as “low affinity”.

For `C/C1=C2/[N-][C@H]([C@H](CC(N)=O)[C@@]2(C)CCC(=O)NC[C@@H](C)O)[C@]2(C)N=C(/C(C)=C3N=C(/C=C4N=C1[C@@H](CCC(N)=O)C\4(C)C)[C@@H](CCC(N)=O)[C@]\3(C)CC(N)=O)[C@@H](CCC(N)=O)[C@]2(C)CC(N)=O.[CH2-][C@H]1O[C@@H](n2cnc3c(N)ncnc32)[C@H](O)[C@@H]1O.[Co]` [Ado-cobinamide], the “binding to MMUT (in words)” value [1] was “lower affinity than AdoCbl”.

With `C/C1=C2/[N-][C@H]([C@H](CC(N)=O)[C@@]2(C)CCC(=O)NC[C@@H](C)OP(=O)([O-])O[C@H]2[C@@H](O)[C@@H](n3cnc4cc(C)ccc43)O[C@@H]2CO)[C@]2(C)N=C(/C(C)=C3N=C(/C=C4N=C1[C@@H](CCC(N)=O)C\4(C)C)[C@@H](CCC(N)=O)[C@]\3(C)CC(N)=O)[C@@H](CCC(N)=O)[C@]2(C)CC(N)=O.[CH2-][C@H]1O[C@@H](n2cnc3c(N)ncnc32)[C@H](O)[C@@H]1O.[Co+3]` [Ado[5-MeBza]Cba] the “MMUT activity” value [3] was “active” and the “activity of WT MMUT” value [4] was “active”.

For `C/C1=C2/[N-][C@H]([C@H](CC(N)=O)[C@@]2(C)CCC(=O)NC[C@@H](C)OP(=O)([O-])O[C@H]2[C@@H](O)[C@@H](n3cnc4nc(C)nc(N)c43)O[C@@H]2CO)[C@]2(C)N=C(/C(C)=C3N=C(/C=C4N=C1[C@@H](CCC(N)=O)C\4(C)C)[C@@H](CCC(N)=O)[C@]\3(C)CC(N)=O)[C@@H](CCC(N)=O)[C@]2(C)CC(N)=O.[CH2-][C@H]1O[C@@H](n2cnc3c(N)ncnc32)[C@H](O)[C@@H]1O.[Co+3]` [Ado[2-MeAde]Cba, adenosyl-2-methyladeninylcobamide], the “IF binding relative to AdoCbl” value [6] is given as “six orders of magnitude more weakly”.

In the case of “cyanobenzimidazolylcobamide [CN[Bza]Cba]”, the “IF affinity, lower than affinity for CNCbl” value [6] is listed as “no more than 2 fold”.

For 6-azabenzimidazolylcobamide, the “activity of WT MMUT” value [4] was “No activity”.

For “cyano-para-cresolylcobamide [CN[Cre]Cba]”, the “IF affinity (in words)” value [6] is given as “low affinity”.
